# Assay results of several laboratories.
# Protocols differ between the studies behind these lines.
# RET V804M: Proto-oncogene tyrosine-protein kinase receptor Ret (RET, Homo sapiens, UniProt P07949, V804M)
# RET M918T: Proto-oncogene tyrosine-protein kinase receptor Ret (RET, Homo sapiens, UniProt P07949, M918T)
# RET V804L: Proto-oncogene tyrosine-protein kinase receptor Ret (RET, Homo sapiens, UniProt P07949, V804L)
target,test,conditions,remaining binding [%],SMILES
RET V804M,"cell-free assay, competition with immobilised ligand",1 µM,93,N#Cc1ccc(Nc2ccc3[nH]c(=O)[nH]c3c2)c(Cl)c1
RET M918T,"binding, competition with immobilised ligand",0.1 µM,98,C[C@@H](c1ccc(-n2cnc3c(N)ncnc32)cc1)N1CCc2nn(C)c(Cc3ccccc3)c2C1=O
RET M918T,"cell-free assay, competition with immobilised ligand",1 µM,100,CN(C(=O)c1ccccc1)c1cc(N(C)c2ccc3c(c2)CCc2ccc(C(=O)NCCN4CCOCC4)cc2C3=O)ccc1F
RET V804M,binding,1 µM,100,COc1ccnn2ncc(-c3ccnc(N(C)C)n3)c12
RET M918T,"cell-free assay, competition with immobilised ligand",1 µM,100,COc1cc(-c2cn(C3CCc4c(F)cccc4N(CC(F)(F)F)C3=O)nn2)ccc1-n1cnc(C)c1 (stereo not shown)
RET V804M,"binding, competition with immobilised ligand",10 µM,8.8,c1cncc(-c2cccc(Nc3nccc(NC4CCCCC4)n3)c2)c1
RET V804M,"cell-free assay, competition with immobilised ligand",1 µM,100,COc1cc(-c2cn(C3CCc4ccccc4N(CC(F)(F)F)C3=O)nn2)ccc1-n1ccc(C)n1 (stereo not shown)
RET M918T,"binding, competition with immobilised ligand",1 µM,93,O=C(NCCCN1CCOCC1)c1ccc(Nc2nccc(-c3cc4ccccc4s3)n2)cc1
RET M918T,binding,1 µM,94,N[C@@H]1CCN(c2nccc(-c3cnn4ncccc34)n2)C1
RET M918T,"binding, competition with immobilised ligand",1 µM,100,Nc1ncc2c(n1)-c1c([nH]c3ccc(C#CC4CC4)cc13)CCCC2
RET V804L,binding,1 µM,99,CN(C)c1nccc(-c2cnn3ncccc23)n1
RET V804L,"binding, competition with immobilised ligand",1 µM,80,O=C(c1ccc(Nc2nccc(-c3cc4ccccc4s3)n2)cc1)N1CCC(N2CCCC2)CC1
RET V804M,"binding, competition with immobilised ligand",1 µM,100,C=CC(=O)N1CCC(C(=O)NCC(=O)N2CCN(c3nc(-c4cnc(N)nc4C(F)F)nc(N4CCOCC4)n3)CC2)CC1
RET V804L,binding,1 µM,100,CN(CCCC(F)(F)F)c1nccc(-c2cnn3ncccc23)n1
RET V804M,"cell-free assay, competition with immobilised ligand",1 µM,94,CO[C@@H](C)c1c(Nc2ccc([C@H](N(C)C(=O)C3CCS(=O)(=O)CC3)C(F)(F)F)cc2)cnc2cc(Cl)nn12
RET V804L,"binding, competition with immobilised ligand",1 µM,13,O=C(NCCCN1CCOCC1)c1ccc(Nc2ncc(Cl)c(-c3ccc(Cl)s3)n2)cc1
RET V804L,"binding, competition with immobilised ligand",1 µM,100,O=C(NCC1CCOCC1)c1n[nH]cc1NC(=O)c1c(F)cccc1F
RET M918T,"binding, competition with immobilised ligand",1 µM,96,O=C(N[C@H]1CCCCC/C=C\C2C[C@@]2(C(=O)O)NC(=O)[C@@H]2C[C@@H](Oc3ccncc3)CN2C1=O)OC1CCCC1 (stereo partly shown)
RET V804L,"binding, competition with immobilised ligand",1 µM,73,COc1cnc(Nc2cccc(S(N)(=O)=O)c2)nc1N1CCN(c2ccccc2)CC1
